According to ChEMBL document CHEMBL1147677, “Synthesis and biological evaluation of glycosidase inhibitors: gem-difluoromethylenated nojirimycin analogues” (J Med Chem, 2006):

Key:
[1] = Dissociation constant, pKa of the compound; type: physicochemical
[2] = Inhibition of yeast alpha glucosidase at pH 6.8; design: species or system Saccharomyces cerevisiae
Method in brief: (§1)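 Nitrophenyl glycoside substrate hydrolysis in 0.1 M sodium phosphate, pH 6.8, 25 °C. Seven cuvettes hold a fixed inhibitor concentration and seven hold none, each across varying substrate levels. The reaction is started with diluted enzyme, and 4- or 2-nitrophenol release is followed at 400 nm for 2 min. Ki = [I]/(KM′/KM − 1) from KM with and without inhibitor.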

[3] = target: T1, Tissue alpha-L-fucosidase (Bos taurus, UniProt Q2KIM0); assay: Inhibition of bovine kidney alpha fucosidase at pH 6.8; method in brief: as §1
T1 sequence (Q2KIM0 whole entry): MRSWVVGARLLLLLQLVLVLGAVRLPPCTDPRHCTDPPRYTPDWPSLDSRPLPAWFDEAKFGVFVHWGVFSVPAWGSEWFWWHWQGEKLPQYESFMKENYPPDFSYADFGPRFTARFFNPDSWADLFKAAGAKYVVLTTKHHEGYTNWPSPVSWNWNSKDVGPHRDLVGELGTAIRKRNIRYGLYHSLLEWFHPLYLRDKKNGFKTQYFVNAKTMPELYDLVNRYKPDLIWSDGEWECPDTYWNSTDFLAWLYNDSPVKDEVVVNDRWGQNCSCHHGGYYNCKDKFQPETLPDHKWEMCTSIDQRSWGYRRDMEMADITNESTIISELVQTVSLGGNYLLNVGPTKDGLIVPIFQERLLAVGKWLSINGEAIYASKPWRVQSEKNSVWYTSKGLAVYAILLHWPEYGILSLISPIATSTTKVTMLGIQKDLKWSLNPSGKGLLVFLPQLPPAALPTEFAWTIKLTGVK

[4] = target: T2, Tissue alpha-L-fucosidase (Homo sapiens, UniProt P04066); assay: Inhibition of human placenta alpha fucosidase at pH 6.8; method in brief: as §1
T2 sequence (P04066 whole entry): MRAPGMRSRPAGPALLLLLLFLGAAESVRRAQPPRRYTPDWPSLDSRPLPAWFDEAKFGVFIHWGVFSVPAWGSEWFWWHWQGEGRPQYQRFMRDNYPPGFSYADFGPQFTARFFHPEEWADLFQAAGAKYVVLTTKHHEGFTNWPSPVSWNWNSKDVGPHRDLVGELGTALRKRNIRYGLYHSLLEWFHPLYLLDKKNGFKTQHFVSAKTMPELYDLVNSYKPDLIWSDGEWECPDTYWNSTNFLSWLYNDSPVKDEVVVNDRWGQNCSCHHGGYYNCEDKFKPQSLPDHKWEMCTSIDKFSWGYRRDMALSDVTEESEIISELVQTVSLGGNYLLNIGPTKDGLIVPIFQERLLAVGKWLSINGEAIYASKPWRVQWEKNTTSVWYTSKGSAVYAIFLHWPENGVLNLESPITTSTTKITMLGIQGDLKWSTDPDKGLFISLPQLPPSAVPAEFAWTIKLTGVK

Alpha-galactosidase = Alpha-galactosidase (Coffea arabica, UniProt Q5DUH8); assay: Inhibition of green coffee beans alpha galactosidase at pH 6.8; method in brief: as §1
Alpha-galactosidase, sequence (Q5DUH8 whole entry): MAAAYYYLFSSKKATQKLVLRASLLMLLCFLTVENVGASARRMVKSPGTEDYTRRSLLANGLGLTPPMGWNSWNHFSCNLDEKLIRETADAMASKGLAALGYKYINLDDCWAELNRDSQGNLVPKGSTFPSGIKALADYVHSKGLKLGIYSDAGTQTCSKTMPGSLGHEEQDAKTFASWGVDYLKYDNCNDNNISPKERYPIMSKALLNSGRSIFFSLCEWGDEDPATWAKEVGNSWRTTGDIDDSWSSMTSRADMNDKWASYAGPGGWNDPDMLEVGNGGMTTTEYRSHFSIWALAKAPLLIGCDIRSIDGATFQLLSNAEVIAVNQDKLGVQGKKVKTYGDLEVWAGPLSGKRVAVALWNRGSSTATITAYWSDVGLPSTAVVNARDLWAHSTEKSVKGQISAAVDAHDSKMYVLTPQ

Row | pKa [1] | Ki [2] [mM] | Ki [3] [mM] | Ki [4] [mM] | Ki (Alpha-galactosidase) [mM] | SMILES
1 | 5.3 | – | – | – | – | OC[C@H]1NC[C@@H](O)[C@@H](O)C1(F)F
2 | – | > 1 | 0.57 | 0.25 | > 1 | C[C@@H]1NC[C@@H](O)[C@H](O)C1(F)F
3 | – | > 1 | > 1 | > 1 | > 1 | C[C@H]1NC[C@H](O)[C@@H](O)C1(F)F
